Test results taken from ChEMBL document CHEMBL1123024, “5,6-Diaryl-2,3-dihydroimidazo[2,1-b]thiazoles: a new class of immunoregulatory antiinflammatory agents” (1985).

What was measured:
Assay type in all cases: functional
[1] = organism: Mus musculus; test: Immunoregulatory activity against oxazolone induced mouse contact sensitivity was evaluated as percent change
In short: (§1)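 Male C57B1/6 mice were sensitized with 0.1 mL of 5% oxazolone in absolute ethanol on the clipped abdomen. At 45 h the left hind leg was challenged with 5% oxazolone. Compound was given po in 0.5% tragacanth. Edema was read plethysmographically 24 h later as left minus right leg volume. Six mice vs eight controls; Student's t test.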

[2] = tested on: Rattus norvegicus; test: The compound was tested for percent change in nonimmune L16 inflammatory lesions in rat adjuvant-induced arthritis at 50 mg/kg
In short: (§2)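 Male Wistar rats received 0.75 mg M. butyricum in paraffin oil intradermally into the left hindpaw. Compounds were given daily po in 0.5% tragacanth from the injection day for 17 days, skipping days 4, 5, 11 and 12. Leg volumes were read by mercury displacement: left leg on day 3, both legs on day 16. Eight treated rats vs 16 vehicle controls; Student's t test. ED25 is the dose giving a 25% volume decrease, from at least three doses, with 95% limits by Fieller's theorem.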

[3] = tested on: Rattus norvegicus; test: The compound was tested for percent change in immune R16 inflammatory lesions in rat adjuvant-induced arthritis at 50 mg/kg; in short: as §2
[4] = tested on: Rattus norvegicus; test: The compound was tested for percent change in nonimmune L3 inflammatory lesions in rat adjuvant-induced arthritis at 50 mg/kg; in short: as §2
[5] = organism: Mus musculus; test: Immunoregulatory activity against mouse contact sensitivity was evaluated as percent change; in short: as §1
[6] = tested on: Rattus norvegicus; test: Percent change in nonimmune L3 inflammatory lesions in rat adjuvant-induced arthritis at 50 mg/kg; in short: as §2
[7] = tested on: Rattus norvegicus; test: Percent change in nonimmune L16 inflammatory lesions in rat adjuvant-induced arthritis at 50 mg/kg; in short: as §2
[8] = tested on: Rattus norvegicus; test: Percent change in immune R16 inflammatory lesions in rat adjuvant-induced arthritis at 50 mg/kg; in short: as §2
[9] = tested on: Rattus norvegicus; test: Compound was tested by carrageenan -induced paw edema for percent change in paw volume of control sham operated rats at 50 mg/kg.
In short: (§3)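 Normal, adrenalectomized or sham-operated Lewis rats were dosed po in 0.5% tragacanth, hydrated. 1 h later paw volume was read, then […] of 1% carrageenan in 0.9% saline was injected into the right hindpaw plantar surface. Volume was re-read at 3 h. Percent change, treated vs control; Student's t test.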

[10] = tested on: Rattus norvegicus; test: Compound was tested by carrageenan -induced paw edema for percent change in paw volume of control sham operated rats at 100 mg/kg.; in short: as §3
[11] = tested on: Rattus norvegicus; test: The compound was tested for percent change in nonimmune L3 inflammatory lesions in rat adjuvant-induced arthritis at 50 mg/kg; the %change is Not statistically significant; in short: as §2
[12] = tested on: Rattus norvegicus; test: Compound was tested by carrageenan-induced paw edema for percent change in paw volume of control sham operated rats at 50 mg/kg; the %change is Not statistically significant; in short: as §3
[13] = tested on: Rattus norvegicus; test: Compound was tested by carrageenan -induced paw edema for percent change in paw volume of control sham operated rats at 50 mg/kg; the % change was Not statistically significant; in short: as §3
[14] = organism: Mus musculus; test: Immunoregulatory activity against oxazolone induced mouse contact sensitivity was evaluated as percent change; the % change in Not statistically Significant; in short: as §1

| Structure (SMILES) | Change [5] | Change [6] | Change [7] | Change [8] | further results |
| --- | --- | --- | --- | --- | --- |
| COc1ccc(-c2c(-c3ccc(F)cc3)nc3n2CC[S+]3[O-])cc1 (stereo unspecified) | – | – | – | – | Change [1]: 65%; Change [2]: -39%; Change [3]: -39%; Change [4]: -35% |
| FC(F)(F)COc1ccc(-c2nc3n(c2-c2ccc(OCC(F)(F)F)cc2)CCS3)cc1 | 26% | -13% | -20% | -3% | – |
| COc1ccc(-c2nc3n(c2-c2ccc(OC)c(OC)c2)CCS3)cc1OC | 48% | 0% | -2% | 5% | – |
| COc1ccc(-c2nc(SC)[nH]c2-c2ccc(OC)cc2)cc1 | 52% | -29% | -45% | -38% | – |
| Fc1cccc(-c2nc3n(c2-c2cccc(F)c2)CCS3)c1 | 22% | -1% | -1% | 3% | – |
| CSc1ccc(-c2nc3n(c2-c2ccc(SC)cc2)CCS3)cc1 | 73% | -25% | -36% | -38% | Change [9]: -33% |
| COc1ccc(-c2cn3c(n2)SCC3)cc1 | 132% | -3% | -10% | -16% | – |
| CC(=O)Oc1ccc(-c2nc3n(c2-c2ccc(OC(C)=O)cc2)CCS3)cc1 | 101% | -16% | -12% | -17% | – |
| Fc1ccc(-c2nc3n(c2-c2ccc(F)cc2)CCS3)cc1 | 79% | -39% | -36% | -49% | – |
| Cc1ccc(-c2nc3n(c2-c2ccc(C)cc2)CCS3)cc1 | 86% | -6% | 0% | -7% | – |
| CC(C)(C)C(=O)Nc1ccc(-c2nc3n(c2-c2ccc(NC(=O)C(C)(C)C)cc2)CCS3)cc1 | 15% | -4% | -3% | -1% | – |
| Cl.Fc1ccc(-c2nc3n(c2-c2ccc(F)cc2)CCS3)cc1 | 79% | -39% | -36% | -49% | Change [10]: 6%; Change [9]: -9% |
| CCN(C(C)=O)c1ccc(-c2nc3n(c2-c2ccc(N(CC)C(C)=O)cc2)CCS3)cc1 | 43% | -4% | -1% | -10% | – |
| COc1ccc(-c2c(-c3ccccc3)nc3n2CCS3)cc1OC | 69% | 5% | 1% | 11% | – |
| CCN(C)c1ccc(-c2nc3n(c2-c2ccc(N(C)CC)cc2)CCS3)cc1 | 69% | -31% | -41% | -36% | – |
| O=S1(=O)CCn2c1nc(-c1ccc(F)cc1)c2-c1ccc(F)cc1 | – | – | – | – | Change [11]: -6%; Change [1]: 20%; Change [2]: -17%; Change [3]: -34%; Change [12]: 3% |
| COc1ccc(-c2nc3n(c2-c2ccc(OC)cc2)C(=O)CS3)cc1 | 25% | -4% | 4% | 0% | – |
| COc1ccc(-c2nc3n(c2-c2ccccc2)CCS3)cc1OC | 82% | 8% | -1% | -6% | – |
| FC(F)(F)c1ccc(-c2nc3n(c2-c2ccc(C(F)(F)F)cc2)CCS3)cc1 | 89% | 0% | 12% | 1% | Change [10]: 4% |
| Clc1ccc(-c2nc3n(c2-c2ccc(Cl)cc2)CCS3)cc1 | 43% | -18% | -35% | -38% | – |
| C[S+]([O-])c1ccc(-c2nc3n(c2-c2ccc([S+](C)[O-])cc2)CC[S+]3[O-])cc1 (stereo unspecified) | – | – | – | – | Change [2]: -44%; Change [13]: 10%; Change [3]: -47%; Change [14]: 38%; Change [4]: -27% |
| CC(=O)Nc1ccc(-c2nc3n(c2-c2ccc(NC(C)=O)cc2)CCS3)cc1 | 78% | 3% | -1% | – | Change [3]: 12% |
| COc1ccc(-c2nc3n(c2-c2ccccc2)CCS3)cc1 | 26% | -5% | -10% | 1% | – |
| C[S+]([O-])c1ccc(-c2nc3n(c2-c2ccc([S+](C)[O-])cc2)CCS3)cc1 (stereo unspecified) | 117% | -25% | -27% | -19% | – |

| Structure (SMILES) | Change [5] | Change [6] | Change [7] | Change [8] | further results |
| --- | --- | --- | --- | --- | --- |
| CCSc1nc(-c2ccc(OC)cc2)c(-c2ccc(OC)cc2)[nH]1 | 119% | -31% | -42% | -37% | – |
| CCCCOc1ccc(-c2nc3n(c2-c2ccc(OCCCC)cc2)CCS3)cc1 | 130% | 5% | 2% | 2% | – |
| Brc1ccc(-c2nc3n(c2-c2ccc(Br)cc2)CCS3)cc1 | 71% | -25% | -42% | -46% | – |
| COc1ccc(-c2c(-c3ccccc3)nc3n2CCS3)cc1 | 112% | -15% | -11% | -6% | – |
| COc1ccc(-c2nc3n(c2-c2ccc(OC)c(C)c2)CCS3)cc1C | 30% | -16% | -20% | -19% | – |
| c1cc2c(cc1-c1nc3n(c1-c1ccc4c(c1)OCO4)CCS3)OCO2 | 16% | -18% | -23% | -27% | – |
| COc1ccc(-c2nc3n(c2-c2ccc(F)cc2)CCS3)cc1 | 103% | 11% | -4% | 6% | – |
| C=CCOc1ccc(-c2nc3n(c2-c2ccc(OCC=C)cc2)CCS3)cc1 | 71% | -2% | -2% | -21% | – |
| Cc1cccc(-c2nc3n(c2-c2cccc(C)c2)CCS3)c1 | 38% | -14% | -13% | -5% | – |
| Nc1ccc(-c2nc3n(c2-c2ccc(N)cc2)CCS3)cc1 | 36% | -15% | -10% | 0% | – |
| CCOc1ccc(-c2nc3n(c2-c2ccc(OCC)cc2)CCS3)cc1 | 150% | -22% | -34% | -32% | – |
| CSc1ccc(-c2c(-c3ccc(F)cc3)nc3n2CCS3)cc1 | 122% | -16% | -30% | -30% | – |
| CCSc1nc(-c2ccc(OC)cc2)c(-c2ccc(OC)cc2)n1CC | 65% | -6% | -9% | -8% | – |
| COc1ccc(-c2nc(SC)n(C)c2-c2ccc(OC)cc2)cc1 | 150% | -24% | -31% | -35% | – |
| COc1ccc(-c2nc3n(c2-c2ccc(OC)cc2)CCCS3)cc1 | 30% | -2% | -4% | -20% | – |
| Oc1ccc(-c2nc3n(c2-c2ccc(O)cc2)CCS3)cc1 | 122% | -9% | -7% | 9% | – |
| COc1cc(-c2nc3n(c2-c2cc(OC)c(OC)c(OC)c2)CCS3)cc(OC)c1OC | 75% | -2% | 0% | -19% | – |
| c1ccc(-c2nc3n(c2-c2ccccc2)CCS3)cc1 | – | -12% | -4% | -4% | Change [10]: -7%; Change [9]: -9% |
| COc1ccc(-c2nc3n(c2-c2ccc(OC)c(F)c2)CCS3)cc1F | 88% | 1% | 0% | -3% | – |
| COc1ccccc1-c1nc2n(c1-c1ccccc1OC)CCS2 | 95% | 0% | -5% | -7% | – |
| c1ccc2c(c1)nc1n2CCS1 | 51% | -18% | -2% | 7% | – |
| COc1cccc(-c2nc3n(c2-c2cccc(OC)c2)CCS3)c1 | 166% | 0% | -4% | -16% | Change [10]: -3% |
| CSc1ccc(-c2nc3n(c2-c2ccc(F)cc2)CCS3)cc1 | 44% | -14% | 0% | 6% | – |
